According to ChEMBL document CHEMBL2406965, “Optimization of N-benzoylindazole derivatives as inhibitors of human neutrophil elastase” (J Med Chem, 2013):
pIC50: −log10 of the molar value. Active and inactive are the calls of the source. No cut-off for these calls is given here.

How the values were obtained:
[1] = biological target: T1, Neutrophil elastase (Homo sapiens, UniProt P08246); test: Inhibition of human neutrophil elastase using N-methylsuccinyl-Ala-Ala-Pro-Val-7-amino-4-methylcoumarin as substrate measured every 30 seconds for 10 mins by fluorescence microplate reader analysis
T1 sequence (P08246 whole entry): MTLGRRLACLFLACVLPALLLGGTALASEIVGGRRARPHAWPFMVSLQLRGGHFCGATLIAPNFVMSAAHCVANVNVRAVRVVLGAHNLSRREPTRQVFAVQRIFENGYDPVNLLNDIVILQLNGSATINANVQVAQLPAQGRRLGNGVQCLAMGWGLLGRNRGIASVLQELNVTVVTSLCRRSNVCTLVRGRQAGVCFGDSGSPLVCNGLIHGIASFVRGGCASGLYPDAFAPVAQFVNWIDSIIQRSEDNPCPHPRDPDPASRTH

[2] = biological target: T2, Plasma kallikrein (Homo sapiens, UniProt P03952); test: Inhibition of human plasma kallikrein using benzyloxycarbonyl-Phe-Arg-7-amino-4-methylcoumarin as substrate at 50 uM by fluorescence microplate reader analysis
[3] = biological target: T3, Neutrophil elastase (Homo sapiens) (UniProt P08246); test: Inhibition of human neutrophil elastase using N-methylsuccinyl-Ala-Ala-Pro-Val-7-amino-4-methylcoumarin as substrate at 5 uM after 4 hrs by fluorescence microplate reader analysis
T3 sequence (whole entry): T1 sequence (P08246 whole entry)

[4] = Half life in phosphate buffer at pH 7.3; assay type: physicochemical
[5] = biological target: Cathepsin D (Homo sapiens) (UniProt P07339); test: Inhibition of human spleen cathepsin D using MOCAc-Gly-Lys-Pro-Ile-Leu-Phe-Phe-Arg-Leu-Lys (Dnp)-D-Arg-NH2 as substrate at 50 uM by fluorescence microplate reader analysis
Procedure, shortened: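 Cathepsin D from human spleen, 0.1 U/mL, in 0.1 M sodium acetate pH 5.0 with 5 μM MOCAc peptide substrate, 25 °C. Highest compound concentration tested 50 μM.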

[6] = biological target: T4, Urokinase-type plasminogen activator (Homo sapiens, UniProt P00749); test: Inhibition of human urokinase using benzyloxycarbonyl-Gly-Gly-Arg-7-amino-4-methylcoumarin as substrate by fluorescence microplate reader analysis
[7] = biological target: Prothrombin (Homo sapiens, UniProt P00734); test: Inhibition of human plasma thrombin using benzonyl-Phe-Val-Arg-7-amino-4-methylcoumarin as substrate by fluorescence microplate reader analysis
[8] = biological target: Chymotrypsinogen B (Homo sapiens, UniProt P17538); test: Inhibition of human pancreatic chymotrypsin using Suc-Ala-Ala-Pro-7-amino-4-methylcoumarin as substrate by fluorescence microplate reader analysis
[9] = biological target: T3, Neutrophil elastase (Homo sapiens); test: Reversible inhibition of human neutrophil elastase using N-methylsuccinyl-Ala-Ala-Pro-Val-7-amino-4-methylcoumarin as substrate at 5 uM after 1 to 2 hrs by fluorescence microplate reader analysis
[10] = biological target: T2, Plasma kallikrein; test: Inhibition of human plasma kallikrein using benzyloxycarbonyl-Phe-Arg-7-amino-4-methylcoumarin as substrate by fluorescence microplate reader analysis
[11] = biological target: T4, Urokinase-type plasminogen activator; test: Inhibition of human urokinase using benzyloxycarbonyl-Gly-Gly-Arg-7-amino-4-methylcoumarin as substrate at 50 uM by fluorescence microplate reader analysis
[12] = biological target: T3, Neutrophil elastase (Homo sapiens); test: Competitive inhibition of human neutrophil elastase using N-methylsuccinyl-Ala-Ala-Pro-Val-7-amino-4-methylcoumarin as substrate by Lineweaver-Burk plot analysis
[13] = biological target: T3, Neutrophil elastase (Homo sapiens); test: Inhibition of human neutrophil elastase using N-methylsuccinyl-Ala-Ala-Pro-Val-7-amino-4-methylcoumarin as substrate at 5 uM after 5 hrs by fluorescence microplate reader analysis
[14] = biological target: T3, Neutrophil elastase (Homo sapiens); test: Inhibition of human neutrophil elastase using N-methylsuccinyl-Ala-Ala-Pro-Val-7-amino-4-methylcoumarin as substrate at 50 uM measured every 30 seconds for 10 mins by fluorescence microplate reader analysis

Chain of Cathepsin D (Homo sapiens) (P07339 65-162 limits assumed): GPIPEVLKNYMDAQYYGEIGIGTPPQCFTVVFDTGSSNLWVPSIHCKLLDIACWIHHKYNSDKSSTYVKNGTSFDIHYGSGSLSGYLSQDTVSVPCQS
Chain of Cathepsin D (Homo sapiens) (P07339 169-412 limits assumed): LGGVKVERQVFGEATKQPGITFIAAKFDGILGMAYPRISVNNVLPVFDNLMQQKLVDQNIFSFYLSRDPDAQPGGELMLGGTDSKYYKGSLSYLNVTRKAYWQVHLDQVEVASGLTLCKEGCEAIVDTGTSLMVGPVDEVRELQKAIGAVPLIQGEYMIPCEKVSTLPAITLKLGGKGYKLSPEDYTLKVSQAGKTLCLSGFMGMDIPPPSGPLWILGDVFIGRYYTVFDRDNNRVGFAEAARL
Chain of Chymotrypsinogen B (P17538 34-164 limits assumed, other chains not shown): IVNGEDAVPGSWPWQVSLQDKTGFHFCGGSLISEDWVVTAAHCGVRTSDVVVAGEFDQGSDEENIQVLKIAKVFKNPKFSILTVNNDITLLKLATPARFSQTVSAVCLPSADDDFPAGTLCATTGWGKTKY
Chain of Chymotrypsinogen B (P17538 167-263 limits assumed, other chains not shown): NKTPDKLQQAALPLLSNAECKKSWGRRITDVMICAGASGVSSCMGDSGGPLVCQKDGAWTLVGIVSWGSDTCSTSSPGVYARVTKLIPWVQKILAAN
T2 sequence (P03952 20-390 limits assumed): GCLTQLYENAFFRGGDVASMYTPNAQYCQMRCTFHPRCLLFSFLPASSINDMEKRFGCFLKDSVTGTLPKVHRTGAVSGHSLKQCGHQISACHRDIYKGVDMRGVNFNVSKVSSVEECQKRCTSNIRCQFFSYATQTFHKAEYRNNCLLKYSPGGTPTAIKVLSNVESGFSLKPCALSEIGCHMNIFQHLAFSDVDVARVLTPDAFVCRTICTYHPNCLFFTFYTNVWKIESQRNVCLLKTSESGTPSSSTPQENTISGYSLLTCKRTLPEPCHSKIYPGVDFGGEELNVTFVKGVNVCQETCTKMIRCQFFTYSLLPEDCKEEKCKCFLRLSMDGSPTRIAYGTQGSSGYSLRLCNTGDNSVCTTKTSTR
T2 sequence (P03952 391-638 limits assumed): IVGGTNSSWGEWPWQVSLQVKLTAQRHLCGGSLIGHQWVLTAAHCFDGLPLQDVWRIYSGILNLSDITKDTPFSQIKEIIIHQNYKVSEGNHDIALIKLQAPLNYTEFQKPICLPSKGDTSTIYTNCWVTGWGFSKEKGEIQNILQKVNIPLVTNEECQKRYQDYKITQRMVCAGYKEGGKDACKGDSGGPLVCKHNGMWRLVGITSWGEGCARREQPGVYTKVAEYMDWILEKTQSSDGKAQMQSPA

| SMILES | pIC50 [1] | inhibition [2] | pIC50 [6] | pIC50 [7] | pIC50 [8] | further results |
| --- | --- | --- | --- | --- | --- | --- |
| CCOC(=O)c1nn(C(=O)c2ccccc2)c2ccc(OC)cc12 | 7.10 | – | – | – | – | – |
| CCCC(=O)Nc1ccc2c(c1)c(C(=O)OCC)nn2C(=O)c1cccc(C)c1 | 7.30 | – | – | – | – | – |
| COC(=O)c1nn(C(=O)c2cccc(C)c2)c2ccc(Br)cc12 | 7.10 | inactive | – | – | – | – |
| COC(=O)c1nn(C(=O)c2cccc(OC)c2)c2ccc(Br)cc12 | – | inactive | – | – | – | – |
| CCOC(=O)c1nn(C(=O)c2cccc(C)c2)c2ccc(NC(C)=O)cc12 | 7.52 | inactive | 4.86 | 6.51 | – | inhibition [3]: Active; t1/2 [4]: 78.8 min; inhibition [5]: inactive |
| CCOC(=O)c1nn(C(=O)c2cccc(C)c2)c2ccc(OC(F)(F)F)cc12 | 6.96 | – | – | – | – | – |
| COC(=O)c1nn(C(=O)c2cccc(C)c2)c2ccc([N+](=O)[O-])cc12 | – | inactive | 6.36 | 5.96 | – | inhibition [3]: Active; t1/2 [4]: 47.8 min; inhibition [5]: inactive |
| COC(=O)c1nn(C(=O)c2ccsc2)c2ccc([N+](=O)[O-])cc12 | 7.30 | – | – | – | – | – |
| CCOC(=O)c1nn(C(=O)c2cccc(C)c2)c2ccc([N+](=O)[O-])cc12 | – | inactive | 5.82 | 6.32 | 7.40 | – |
| CCOC(=O)c1nn(C(=O)c2cccc(C)c2)c2ccc(NC(=O)CC)cc12 | – | inactive | 4.83 | 7.41 | 6.85 | – |
| COC(=O)c1nn(C(=O)c2ccccc2)c2ccc([N+](=O)[O-])cc12 | 7.52 | – | 6.21 | 6.08 | 7.51 | inhibition [9]: Active; t1/2 [4]: 37.9 min; inhibition [5]: inactive; pIC50 [10]: 4.95 |
| Cc1cccc(C(=O)n2nc(C#N)c3ccccc32)c1 | – | inactive | 5.18 | 5.72 | 7.18 | – |
| CCOC(=O)c1nn(C(=O)c2cccc(OC)c2)c2ccc([N+](=O)[O-])cc12 | – | inactive | 6.32 | 7.09 | 7.68 | – |
| N#Cc1nn(C(=O)c2ccccc2)c2ccccc12 | 7.40 | – | – | – | – | – |
| CCOC(=O)c1nn(C(=O)c2cccc(C)c2)c2ccc(NC(=O)C3CC3)cc12 | 7.92 | inactive | – | 6.80 | 6.43 | inhibition [11]: inactive; inhibition [12]: Active; t1/2 [4]: 51.7 min; inhibition [13]: Active; inhibition [5]: inactive |
| CCOC(=O)c1nn(C(=O)c2cccc(C)c2)c2ccc(OC)cc12 | 6.85 | – | – | – | – | – |
| CCOC(=O)c1nn(C(=O)c2ccccc2)c2ccc([N+](=O)[O-])cc12 | 7.70 | – | – | – | – | – |
| COC(=O)c1nn(C(=O)c2cccc(C)c2)c2cc([N+](=O)[O-])ccc12 | 7.70 | inactive | 6.51 | 6.19 | 7.42 | t1/2 [4]: 41.5 min; inhibition [5]: inactive |
| CCOC(=O)c1nn(C(=O)c2cccc(C)c2)c2ccc(N(C)C)cc12 | 6.85 | – | – | – | – | – |
| CCOC(=O)c1nn(C(=O)c2ccsc2)c2ccc([N+](=O)[O-])cc12 | 7.52 | inactive | 4.60 | 6.43 | 7.34 | inhibition [9]: Active; t1/2 [4]: 32.8 min; inhibition [5]: inactive |
| COC(=O)c1nn(C(=O)c2ccsc2)c2ccc(Br)cc12 | 6.80 | – | – | – | – | – |
| CCOC(=O)c1nn(C(=O)c2ccsc2)c2ccc(Br)cc12 | 6.59 | – | – | – | – | – |
| COC(=O)c1nn(C(=O)c2cccc(C)c2)c2c([N+](=O)[O-])cccc12 | – | – | – | – | – | inhibition [14]: inactive |
